Experimental data taken from ChEMBL document CHEMBL4265871, “Novel alkylated azoles as potent antifungals” (Eur J Med Chem, 2017).
In brackets after ≈: the same amount, converted by molar mass.

Test system: not listed separately
Experiment: Toxicity in human A549 cells assessed as reduction in cell viability incubated for 24 hrs by resazurin dye based assay
Details: not given
How it was run: (§1)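 Toxicity tested in the nucleated lines A549 and BEAS-2B to give EC50 values. Selectivity index is EC50 against the mammalian line divided by the MIC against a given fungal strain.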

SMILES	EC50 at 24 h [µg/mL]
CCCCCC(O)(Cn1cncn1)c1ccccc1F (centres undefined)	37 (≈ 133 µM)
CCCCCCC(O)(Cn1cncn1)c1ccccc1F (centres undefined)	> 31.3

Test system: Candida albicans
Experiment: Antifungal activity against ITC and FLC-resistant Candida albicans ATCC MYA-1003 incubated for 48 hrs by modified CLSI M27-A3 protocol based method
Type: functional
Details: ATCC MYA-1003, 48 h
How it was run: (§2)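 Because these Candida strains show trailing growth, MIC-2 was read, meaning 50% growth inhibition. Caspofungin and voriconazole were tested here; other controls came from earlier work.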

SMILES	MIC50 [µM]
CCCCCC(O)(Cn1cncn1)c1ccccc1F (centres undefined)	14.1 (≈ 3.91 µg/mL)
CCCCCCC(O)(Cn1cncn1)c1ccccc1F (centres undefined)	13.4 (≈ 3.9 µg/mL)

Test system: not listed separately
Experiment: Selectivity index, ratio of EC50 for toxicity in human BEAS2B cells to MIC50 for antifungal activity against ITC and FLC-resistant Candida albicans ATCC 1237
Type: cell-based
Details: BEAS-2B cells, read-out: Selectivity Index
How it was run: (§3)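 Selectivity index is the EC50 against the mammalian line (A549 or BEAS-2B) divided by the MIC against the given fungal strain.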

SMILES	selectivity ratio
CCCCCC(O)(Cn1cncn1)c1ccccc1F (centres undefined)	32
CCCCCCC(O)(Cn1cncn1)c1ccccc1F (centres undefined)	32

Test system: not listed separately
Experiment: Hemolytic activity in mouse erythrocytes assessed as hemolysis level at 31.3 ug/ml incubated for 1 hr at 37 degC
Type: ADME, cell-based, Erythrocyte
Details: read-out: Activity
How it was run: (§4)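 Mouse erythrocytes incubated 1 h at 37 °C with test agents over 1.95 to 125 µg/mL. Percent lysis is read for each concentration.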

SMILES	hemolysis at 1 h, 31.3 ug/ml [%]
CCCCCC(O)(Cn1cncn1)c1ccccc1F (centres undefined)	0
CCCCCCC(O)(Cn1cncn1)c1ccccc1F (centres undefined)	8.7

Test system: Nakaseomyces glabratus
Experiment: Antifungal activity against Candida glabrata ATCC 2001 incubated for 48 hrs by modified CLSI M27-A3 protocol based method
Type: functional
Details: ATCC 2001, 48 h

SMILES	MIC50 [µM]
CCCCCC(O)(Cn1cncn1)c1ccccc1F (centres undefined)	3.5 (≈ 0.971 µg/mL)
CCCCCCC(O)(Cn1cncn1)c1ccccc1F (centres undefined)	3.3 (≈ 0.962 µg/mL)

Test system: not listed separately
Experiment: Selectivity index, ratio of EC50 for toxicity in human BEAS2B cells to MIC50 for antifungal activity against ITC and FLC-susceptible Candida albicans ATCC MYA-2310
Type: cell-based
Details: BEAS-2B cells, read-out: Selectivity Index
How it was run: (§5)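 Ratio of the compound's EC50 against BEAS-2B cells to its MIC against the named C. albicans strain. […] For C. albicans strains other than ATCC 10231, trailing growth meant MIC-2 was taken, meaning 50% growth inhibition.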

SMILES	selectivity ratio
CCCCCC(O)(Cn1cncn1)c1ccccc1F (centres undefined)	32
CCCCCCC(O)(Cn1cncn1)c1ccccc1F (centres undefined)	32

Test system: not listed separately
Experiment: Selectivity index, ratio of EC50 for toxicity in human BEAS2B cells to MIC50 for antifungal activity against ITC and FLC-resistant Candida albicans ATCC MYA-1003
Type: cell-based
Details: BEAS-2B cells, read-out: Selectivity Index
How it was run: as §3

SMILES	selectivity ratio
CCCCCC(O)(Cn1cncn1)c1ccccc1F (centres undefined)	8
CCCCCCC(O)(Cn1cncn1)c1ccccc1F (centres undefined)	8

Test system: Candida parapsilosis
Experiment: Antifungal activity against Candida parapsilosis ATCC 22019 incubated for 48 hrs by modified CLSI M27-A3 protocol based method
Type: functional
Details: Lodderomyces parapsilosis, ATCC 22019, 48 h; read-out: MIC100
How it was run: (§6)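 For C. albicans ATCC 10231, C. krusei ATCC 6258 and C. parapsilosis ATCC 22019, MIC-0 was read, meaning complete growth inhibition. For azole controls, MIC-2 (50% growth inhibition) was reported instead. Caspofungin and voriconazole were tested here; other controls came from earlier work.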

SMILES	MIC [µM]
CCCCCC(O)(Cn1cncn1)c1ccccc1F (centres undefined)	0.43 (≈ 0.119 µg/mL)
CCCCCCC(O)(Cn1cncn1)c1ccccc1F (centres undefined)	0.41 (≈ 0.119 µg/mL)

Test system: not listed separately
Experiment: Selectivity index, ratio of EC50 for toxicity in human A549 cells to MIC50 for antifungal activity against ITC and FLC-resistant Candida albicans ATCC MYA-90819
Type: cell-based
Details: read-out: Selectivity Index
How it was run: as §3

SMILES	selectivity ratio
CCCCCC(O)(Cn1cncn1)c1ccccc1F (centres undefined)	77
CCCCCCC(O)(Cn1cncn1)c1ccccc1F (centres undefined)	130

Test system: not listed separately
Experiment: Selectivity index, ratio of EC50 for toxicity in human BEAS2B cells to MIC50 for antifungal activity against ITC and FLC-susceptible Candida albicans ATCC MYA-2876
Type: cell-based
Details: BEAS-2B cells, read-out: Selectivity Index
How it was run: as §5

SMILES	selectivity ratio
CCCCCC(O)(Cn1cncn1)c1ccccc1F (centres undefined)	32
CCCCCCC(O)(Cn1cncn1)c1ccccc1F (centres undefined)	32

Test system: not listed separately
Experiment: Hemolytic activity in mouse erythrocytes assessed as hemolysis level at 1.95 ug/ml incubated for 1 hr at 37 degC
Type: ADME, cell-based, Erythrocyte
Details: read-out: Activity
How it was run: as §4

SMILES	hemolysis at 1 h, 1.95 ug/ml [%]
CCCCCC(O)(Cn1cncn1)c1ccccc1F (centres undefined)	0
CCCCCCC(O)(Cn1cncn1)c1ccccc1F (centres undefined)	0

Test system: not listed separately
Experiment: in vitro
Details: mouse, mouse erythrocytes

SMILES	hemolysis at 1 h, 62.5 ug/ml [%]
CCCCCC(O)(Cn1cncn1)c1ccccc1F (centres undefined)	0
CCCCCCC(O)(Cn1cncn1)c1ccccc1F (centres undefined)	28.8

Test system: Candida albicans
Experiment: Antifungal activity against ITC and FLC-susceptible Candida albicans ATCC MYA-2310 incubated for 48 hrs by modified CLSI M27-A3 protocol based method
Type: functional
Details: ATCC MYA-2310, 48 h

SMILES	MIC50 [µM]
CCCCCC(O)(Cn1cncn1)c1ccccc1F (centres undefined)	3.5 (≈ 0.971 µg/mL)
CCCCCCC(O)(Cn1cncn1)c1ccccc1F (centres undefined)	3.3 (≈ 0.962 µg/mL)

Test system: Aspergillus nidulans
Experiment: Antifungal activity against Aspergillus nidulans ATCC 38163 incubated for 48 hrs by CLSI M38-A2 protocol based method
Type: functional
Details: ATCC 38163, 48 h, read-out: MIC100

SMILES	MIC [µM]
CCCCCC(O)(Cn1cncn1)c1ccccc1F (centres undefined)	1.7 (≈ 0.471 µg/mL)
CCCCCCC(O)(Cn1cncn1)c1ccccc1F (centres undefined)	1.6 (≈ 0.466 µg/mL)

Test system: not listed separately
Experiment: Selectivity index, ratio of EC50 for toxicity in human A549 cells to MIC50 for antifungal activity against ITC and FLC-resistant Candida albicans ATCC MYA-1003
Type: cell-based
Details: read-out: Selectivity Index
How it was run: as §3

SMILES	selectivity ratio
CCCCCC(O)(Cn1cncn1)c1ccccc1F (centres undefined)	9
CCCCCCC(O)(Cn1cncn1)c1ccccc1F (centres undefined)	8

Test system: not listed separately
Experiment: Selectivity index, ratio of EC50 for toxicity in human BEAS2B cells to MIC100 for antifungal activity against Candida albicans ATCC 10231
Type: cell-based
Details: BEAS-2B cells, read-out: Selectivity Index
How it was run: as §3

SMILES	selectivity ratio
CCCCCC(O)(Cn1cncn1)c1ccccc1F (centres undefined)	8
CCCCCCC(O)(Cn1cncn1)c1ccccc1F (centres undefined)	16

Test system: not listed separately
Experiment: Selectivity index, ratio of EC50 for toxicity in human BEAS2B cells to MIC50 for antifungal activity against Candida glabrata ATCC 2001
Type: cell-based
Details: BEAS-2B cells, read-out: Selectivity Index
How it was run: as §3

SMILES	selectivity ratio
CCCCCC(O)(Cn1cncn1)c1ccccc1F (centres undefined)	32
CCCCCCC(O)(Cn1cncn1)c1ccccc1F (centres undefined)	32

Test system: not listed separately
Experiment: Hemolytic activity in mouse erythrocytes assessed as hemolysis level at 3.9 ug/ml incubated for 1 hr at 37 degC
Type: ADME, cell-based, Erythrocyte
Details: read-out: Activity
How it was run: as §4

SMILES	hemolysis at 1 h, 3.9 ug/ml [%]
CCCCCC(O)(Cn1cncn1)c1ccccc1F (centres undefined)	0
CCCCCCC(O)(Cn1cncn1)c1ccccc1F (centres undefined)	0

Test system: not listed separately
Experiment: Selectivity index, ratio of […] for toxicity in human A549 cells to MIC50 for antifungal activity against Aspergillus nidulans ATCC 38163
Type: cell-based
Details: read-out: Selectivity Index

SMILES	selectivity ratio
CCCCCC(O)(Cn1cncn1)c1ccccc1F (centres undefined)	77
CCCCCCC(O)(Cn1cncn1)c1ccccc1F (centres undefined)	65

Test system: Candida albicans
Experiment: Antifungal activity against ITC and FLC-susceptible Candida albicans ATCC MYA-2876 incubated for 48 hrs by modified CLSI M27-A3 protocol based method
Type: functional
Details: ATCC MYA-2876, 48 h
How it was run: as §2

SMILES	MIC50 [µM]
CCCCCC(O)(Cn1cncn1)c1ccccc1F (centres undefined)	3.5 (≈ 0.971 µg/mL)
CCCCCCC(O)(Cn1cncn1)c1ccccc1F (centres undefined)	3.3 (≈ 0.962 µg/mL)

Test system: Candida albicans
Experiment: Antifungal activity against Candida albicans ATCC 64124 incubated for 48 hrs by modified CLSI M27-A3 protocol based method
Type: functional
Details: ATCC 64124, 48 h

SMILES	MIC50 [µM]
CCCCCC(O)(Cn1cncn1)c1ccccc1F (centres undefined)	> 113
CCCCCCC(O)(Cn1cncn1)c1ccccc1F (centres undefined)	> 107

Test system: not listed separately
Experiment: Hemolytic activity in mouse erythrocytes assessed as hemolysis level at 7.8 ug/ml incubated for 1 hr at 37 degC
Type: ADME, cell-based, Erythrocyte
Details: read-out: Activity
How it was run: as §4

SMILES	hemolysis at 1 h, 7.8 ug/ml [%]
CCCCCC(O)(Cn1cncn1)c1ccccc1F (centres undefined)	0
CCCCCCC(O)(Cn1cncn1)c1ccccc1F (centres undefined)	0

Test system: not listed separately
Experiment: Selectivity index, ratio of […] for toxicity in human BEAS2B cells to MIC50 for antifungal activity against Aspergillus flavus ATCC MYA-3631
Type: cell-based
Details: BEAS-2B cells, read-out: Selectivity Index

SMILES	selectivity ratio
CCCCCC(O)(Cn1cncn1)c1ccccc1F (centres undefined)	4
CCCCCCC(O)(Cn1cncn1)c1ccccc1F (centres undefined)	1 to 2

Test system: not listed separately
Experiment: Selectivity index, ratio of EC50 for toxicity in human BEAS2B cells to MIC50 for antifungal activity against Candida albicans ATCC 64124
Type: cell-based
Details: BEAS-2B cells, read-out: Selectivity Index
How it was run: as §3

SMILES	selectivity ratio
CCCCCC(O)(Cn1cncn1)c1ccccc1F (centres undefined)	1
CCCCCCC(O)(Cn1cncn1)c1ccccc1F (centres undefined)	1

Test system: not listed separately
Experiment: Selectivity index, ratio of EC50 for toxicity in human A549 cells to MIC for antifungal activity against Candida parapsilosis ATCC 22019
Details: not given

SMILES	selectivity ratio
CCCCCC(O)(Cn1cncn1)c1ccccc1F (centres undefined)	308
CCCCCCC(O)(Cn1cncn1)c1ccccc1F (centres undefined)	261

Test system: not listed separately
Experiment: Selectivity index, ratio of EC50 for toxicity in human A549 cells to MIC50 for antifungal activity against ITC and FLC-resistant Candida albicans ATCC 1237
Type: cell-based
Details: read-out: Selectivity Index
How it was run: as §3

SMILES	selectivity ratio
CCCCCC(O)(Cn1cncn1)c1ccccc1F (centres undefined)	38
CCCCCCC(O)(Cn1cncn1)c1ccccc1F (centres undefined)	32

Test system: not listed separately
Experiment: Selectivity index, ratio of EC50 for toxicity in human A549 cells to MIC50 for antifungal activity against Candida krusei ATCC 6258
Details: not given

SMILES	selectivity ratio
CCCCCC(O)(Cn1cncn1)c1ccccc1F (centres undefined)	617
CCCCCCC(O)(Cn1cncn1)c1ccccc1F (centres undefined)	522

Test system: not listed separately
Experiment: Selectivity index, ratio of EC50 for toxicity in human A549 cells to MIC50 for antifungal activity against ITC and FLC-susceptible Candida albicans ATCC MYA-2876
Type: cell-based
Details: read-out: Selectivity Index
How it was run: as §3

SMILES	selectivity ratio
CCCCCC(O)(Cn1cncn1)c1ccccc1F (centres undefined)	38
CCCCCCC(O)(Cn1cncn1)c1ccccc1F (centres undefined)	32

Test system: not listed separately
Experiment: Selectivity index, ratio of EC50 for toxicity in human BEAS2B cells to MIC50 for antifungal activity against Candida krusei ATCC 6258
Details: BEAS-2B cells

SMILES	selectivity ratio
CCCCCC(O)(Cn1cncn1)c1ccccc1F (centres undefined)	522
CCCCCCC(O)(Cn1cncn1)c1ccccc1F (centres undefined)	522

Test system: not listed separately
Experiment: Toxicity in human BEAS2B cells assessed as reduction in cell viability incubated for 24 hrs by resazurin dye based assay
Details: BEAS-2B cells
How it was run: as §1

SMILES	EC50 at 24 h [µg/mL]
CCCCCC(O)(Cn1cncn1)c1ccccc1F (centres undefined)	> 31.3
CCCCCCC(O)(Cn1cncn1)c1ccccc1F (centres undefined)	> 31.3

Test system: Pichia kudriavzevii
Experiment: Antifungal activity against Candida krusei ATCC 6258 incubated for 48 hrs by modified CLSI M27-A3 protocol based method
Type: functional
Details: ATCC 6258, 48 h, read-out: MIC100
How it was run: as §6

SMILES	MIC [µM]
CCCCCC(O)(Cn1cncn1)c1ccccc1F (centres undefined)	0.22 (≈ 0.061 µg/mL)
CCCCCCC(O)(Cn1cncn1)c1ccccc1F (centres undefined)	0.21 (≈ 0.0612 µg/mL)

Test system: not listed separately
Experiment: Selectivity index, ratio of EC50 for toxicity in human A549 cells to MIC50 for antifungal activity against Candida albicans ATCC 64124
Type: cell-based
Details: read-out: Selectivity Index
How it was run: as §3

SMILES	selectivity ratio
CCCCCC(O)(Cn1cncn1)c1ccccc1F (centres undefined)	1
CCCCCCC(O)(Cn1cncn1)c1ccccc1F (centres undefined)	1
